For 1 compound, MIC and Activity results are on record in ChEMBL document CHEMBL1275408, “A chemical genomic screen in Saccharomyces cerevisiae reveals a role for diphthamidation of translation elongation factor 2 in inhibition of protein synthesis by sordarin” (2008).

Assay [1] relates to Saccharomyces cerevisiae. The assay is described as follows: Antifungal activity against Saccharomyces cerevisiae BY4741 harboring ADY3 YDL239C mutant gene by spectrophotometry. It is filed as functional. The gist of the method: (§1)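 Screen of BY4741 KanMX4 deletion strains pre-grown 3 days at 28°C in YPD with G418 (150 mg/liter), then pinned into liquid SC containing GM193663. The sensitivity screen used 2 ng/ml; the resistance screen used 62.5 ng/ml, with validation at 62.5, 125 and 500 ng/ml. OD595 was read every 24 h over 5 days at 28°C. Growth was scored relative to wild type and to drug-free controls. Retests were at least in duplicate.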

For assay [2], the system named is Saccharomyces cerevisiae. In words: Antifungal activity against Saccharomyces cerevisiae BY4741 harboring PRR2 YDL214C mutant gene by spectrophotometry. The class given is functional. In a few lines:
(§2)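 Haploid MATa BY4741 KanMX4 deletion strains pinned from frozen stocks into YPD + G418 (150 mg/liter), grown 3 days at 28°C to confluence, then pin-replicated into SC liquid with no drug or sordarin derivative GM193663 (2 ng/ml sensitivity; 62.5 ng/ml resistance). 28°C, OD595 read every 24 h for 5 days; growth scored relative to wild type on same plate and to untreated mutant.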

Assay [3] has as its system Saccharomyces cerevisiae. The assay is described as follows: Antifungal activity against Saccharomyces cerevisiae BY4741 harboring MIP1 YOR330C mutant gene by spectrophotometry. The class given is functional. In a few lines: as §1
The subject of assay [4] is Saccharomyces cerevisiae. The assay is described as follows: Antifungal activity against Saccharomyces cerevisiae BY4741 harboring KTR7 YIL085C mutant gene by spectrophotometry. The class given is functional. In a few lines:
as §1

The subject of assay [5] is Saccharomyces cerevisiae. The assay is described as follows: Antifungal activity against Saccharomyces cerevisiae BY4741 harboring MRPL36 YBR122C mutant gene by spectrophotometry. It is filed as functional. In a few lines: as §2
Assay [6] deals with Saccharomyces cerevisiae. The assay is described as follows: Antifungal activity against Saccharomyces cerevisiae BY4741 harboring MRP21 YBL090W mutant gene by spectrophotometry. The class given is functional. The gist of the method: as §1
For assay [7], the system named is Saccharomyces cerevisiae. In words: Antifungal activity against Saccharomyces cerevisiae BY4741 harboring RSM19 YNR037C mutant gene by spectrophotometry. It is filed as functional. In a few lines: as §2
Assay [8] has as its system Saccharomyces cerevisiae. In words: Antifungal activity against Saccharomyces cerevisiae BY4741 harboring RPS18A YDR450W mutant gene by spectrophotometry. It is filed as functional. The gist of the method: as §2
In assay [9] the test system is Saccharomyces cerevisiae. In words: Antifungal activity against Saccharomyces cerevisiae BY4741 harboring RPL21A YBR191W mutant gene by spectrophotometry. It is filed as functional. The gist of the method:
as §2

Assay [10] relates to Saccharomyces cerevisiae. In words: Antifungal activity against Saccharomyces cerevisiae BY4741 harboring deletion mutation in dph3 gene at 300 to 500 ng/ml after 24 hrs by liquid growth assay. It is filed as functional.
The subject of assay [11] is Saccharomyces cerevisiae. In words: Antifungal activity against Saccharomyces cerevisiae BY4741 harboring deletion mutation in dph1 gene at 300 to 500 ng/ml after 24 hrs by liquid growth assay. The class given is functional.
Assay [12] concerns Saccharomyces cerevisiae. In words: Antifungal activity against Saccharomyces cerevisiae BY4741 harboring deletion mutation in dph4 gene at 100 ng/ml by plate assay. It is filed as functional, organism-based. In a few lines: (§3)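 Spot test on solid SC glucose plates with or without 100 ng/ml sordarin. Drops of 10^5 cells plus 10-fold serial dilutions of each dph deletion strain were spotted alongside the parental strain. Plates were incubated at 28°C for 6 days and imaged every 24 h.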

Assay [13] has as its system Saccharomyces cerevisiae. In words: Antifungal activity against Saccharomyces cerevisiae BY4741 harboring deletion mutation in dph3 gene at 100 ng/ml by plate assay. It is filed as functional, organism-based. In a few lines: as §3
For assay [14], the system named is Saccharomyces cerevisiae. In words: Antifungal activity against Saccharomyces cerevisiae BY4741 harboring deletion mutation in dph1 gene at 100 ng/ml by plate assay. It is filed as functional, organism-based. The gist of the method:
as §3

Assay [15] has as its system Saccharomyces cerevisiae. The assay is described as follows: Antifungal activity against Saccharomyces cerevisiae BY4741 harboring RMD9 YGL107C mutant gene by spectrophotometry. It is filed as functional. In a few lines:
as §2

Assay [16] deals with Saccharomyces cerevisiae. The assay is described as follows: Antifungal activity against Saccharomyces cerevisiae BY4741 harboring YDL062W mutation in unknown gene by spectrophotometry. It is filed as functional. In a few lines: as §2
The test system of assay [17] is Saccharomyces cerevisiae. The assay is described as follows: Antifungal activity against Saccharomyces cerevisiae BY4741 harboring YOL079W mutation in unknown gene by spectrophotometry. It is filed as functional. The gist of the method:
(§4)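 Deletion strains from the nonessential haploid MATa BY4741 collection (KanMX4 replacement) were grown in YPD with G418 at 28°C for 3 days, then pinned into liquid SC with or without sordarin derivative GM193663 (2 ng/ml for sensitivity, 62.5 ng/ml for resistance). Cultures were kept at 28°C and read at OD595 every 24 h for 5 days. Growth was scored against wild type on the same plate and against the drug-free control. Hits were retested at least in duplicate.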

Assay [18] relates to Saccharomyces cerevisiae. In words: Antifungal activity against Saccharomyces cerevisiae BY4741 harboring YLR143W mutation in unknown gene by spectrophotometry. The class given is functional. In a few lines: as §4
Assay [19] concerns Saccharomyces cerevisiae. In words: Antifungal activity against Saccharomyces cerevisiae BY4741 harboring YBR255W mutation in unknown gene by spectrophotometry. It is filed as functional. The gist of the method: as §2

Structures are written as SMILES. Calls of active or inactive are those of the source. No cut-off for these calls is given here. A value given as a limit tells only on which side of the number the result lay.

The MIC is the least concentration at which growth counts as inhibited. As for `CO[C@H]1[C@@H](O)[C@H](O)[C@H](OC[C@@]23C[C@@H]4[C@H](C)CC[C@H]4[C@@]4(C=O)CC2C=C(C(C)C)[C@@]34C(=O)O)O[C@@H]1C` [SORDARIN], the MIC in [1] was over 0.0625 µg/mL; in assay [2], over 0.5 µg/mL; in assay [3], over 0.5 µg/mL; in assay [4], over 0.5 µg/mL; in [5], over 0.5 µg/mL; in [6], over 0.5 µg/mL. Further, the MIC in assay [7] is over 0.5 µg/mL; in [8], over 0.0625 µg/mL; in assay [9], over 0.125 µg/mL; in [15] it was over 0.125 µg/mL; in assay [16], over 0.125 µg/mL; in [17], over 0.5 µg/mL. The MIC in [18] and in [19] was over 0.5 µg/mL in each case. In addition, the Activity in assay [10] and in assay [11] was 50% throughout. The MIC entry in [12], in assay [13] and in [14] was “inactive” each time.
